Reference: ChEMBL document CHEMBL1158435, “Identification of a novel inhibitor of JAK2 tyrosine kinase by structure-based virtual screening” (Bioorg Med Chem Lett, 2009)
Active and inactive are the calls of the source. The rule behind the calls is not given here.

Tests used:
HEL [1] = experiment: Growth inhibition of HEL cells harboring Val617Phe mutation in JAK2 at 25 uM after 72 hrs by trypan blue exclusion assay; format: functional; conditions: Homo sapiens, read-out: GI
Outline: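 Screening assay of HEL growth inhibition. HEL cells carry JAK2-Val617Phe on both alleles. Each compound was tested at a single final concentration of 25 μM.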

[2] = molecular target: Proto-oncogene tyrosine-protein kinase Src (Homo sapiens) (UniProt P12931); experiment: Inhibition of recombinant pp60c-Src autophosphorylation at 25 uM by Western blotting
Outline: (§1)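 Cell-free c-Src kinase assay, with compound tested at 25 μM.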

[3] = molecular target: Proto-oncogene tyrosine-protein kinase Src (Homo sapiens) (UniProt P12931); experiment: Inhibition of recombinant pp60c-Src at 25 uM by Western blotting; outline: as §1
[4] = molecular target: Non-receptor tyrosine-protein kinase TYK2 (Homo sapiens) (UniProt P29597); experiment: Inhibition of TYK2 transfected in mouse embryonic fibroblasts at 25 uM by Western blotting
Outline: (§2)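 TYK2 autophosphorylation was measured within intact cells, with compound present at 25 μM.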

[5] = molecular target: Non-receptor tyrosine-protein kinase TYK2 (Homo sapiens) (UniProt P29597); experiment: Inhibition of TYK2 autophosphorylation transfected in mouse embryonic fibroblasts at 25 uM by Western blotting; outline: as §2
HEL [6] = experiment: Growth inhibition of HEL cells harboring Val617Phe mutation in JAK2 assessed as reduction in cell number at 0.001 to 10 uM after 48 hrs using trypan blue staining by hemocytometry; format: functional, cell-based; conditions: Homo sapiens
Outline: (§3)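 Four lines were compared: HEL (JAK2-Val617Phe on both alleles), CMK (JAK3-Ala572Val), Raji (c-Myc/heavy-chain locus translocation) and BSC-40 (green monkey kidney epithelial, SV-40 large T immortalized). Cells were exposed to compound over 10−9 to 10−4 M, and the read-out was cell number.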

Raji [7] = experiment: Growth inhibition of human Raji cells possessing […] between c-Myc gene on chromosome 8 and heavy chain locus on chromosome 14 assessed as reduction in cell number at 0.001 to 10 uM after 48 hrs using trypan blue staining by hemocytometry; format: functional, cell-based; outline: as §3
CMK [8] = experiment: Growth inhibition of human CMK cells harboring Ala572Val mutation in JAK3 assessed as reduction in cell number at 0.001 to 10 uM after 48 hrs using trypan blue staining by hemocytometry; format: functional, cell-based; outline: as §3
BSC-40 [9] = experiment: Growth inhibition of african green monkey BSC40 cells immortalized with SV40 large T antigen assessed as reduction in cell number at 0.001 to 10 uM after 48 hrs using trypan blue staining by hemocytometry; format: functional, cell-based; conditions: Chlorocebus aethiops; outline: as §3
HEL [10] = experiment: Growth inhibition of HEL cells harboring Val617Phe mutation in JAK2 assessed as reduction in cell number at 100 uM after 48 hrs using trypan blue staining by hemocytometry; format: functional, cell-based; conditions: Homo sapiens; outline: as §3
Raji [11] = experiment: Growth inhibition of human Raji cells possessing […] between c-Myc gene on chromosome 8 and heavy chain locus on chromosome 14 assessed as reduction in cell number at 100 uM after 48 hrs using trypan blue staining by hemocytometry; format: functional, cell-based; outline: as §3
CMK [12] = experiment: Growth inhibition of human CMK cells harboring Ala572Val mutation in JAK3 assessed as reduction in cell number at 100 uM after 48 hrs using trypan blue staining by hemocytometry; format: functional, cell-based; outline: as §3
BSC-40 [13] = experiment: Growth inhibition of african green monkey BSC40 cells immortalized with SV40 large T antigen assessed as reduction in cell number at 100 uM after 48 hrs using trypan blue staining by hemocytometry; format: functional, cell-based; conditions: Chlorocebus aethiops; outline: as §3
[14] = Inhibition of pathological growth of human hematopoietic progenitor cells isolated from polycythemia vera patient assessed as erythroid colony formation at 2.5 uM after 14 days in absence of erythropoietin; format: functional; conditions: 336 h, read-out: GI
[15] = test system: Tyrosine-protein kinase JAK2 (Homo sapiens), O60674 [V617F]; experiment: (§4) Inhibition of recombinant JAK2-Val617Phe kinase activity after 30 mins by luminometry
Outline: (§5)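 Cell-free kinase assay. Recombinant JAK2-Val617Phe protein (JH1+JH2) was incubated with increasing inhibitor concentrations. After the kinetic reactions, relative kinase inhibition was determined from the residual ATP level in each reaction.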

[16] = molecular target: Tyrosine-protein kinase JAK2 (Homo sapiens, UniProt O60674, V617F); experiment: as §4; outline: as §5
HEL [17] = experiment: Reduction in phospho-JAK2 [pYpY1007/1008] level in HEL cells after 48 hrs by […]; format: functional, cell-based; conditions: Homo sapiens
Outline: (§6)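 HEL cells were treated across varying compound concentrations and exposure times. Phospho-JAK2 protein levels were then measured in the cells.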

HEL [18] = experiment: Reduction in phospho-JAK2 [pYpY1007/1008] level in HEL cells at 25 uM by […]; format: functional, cell-based; conditions: Homo sapiens, TDE = time-dependent effect; outline: as §6
[19] = test system: Tyrosine-protein kinase JAK2 (Homo sapiens), O60674 [V617F]; experiment: Inhibition of recombinant JAK2-Val617Phe kinase activity at 25 uM after 30 mins by luminometry; outline: as §5
[20] = Inhibition of pathological growth of human hematopoietic progenitor cells isolated from polycythemia vera patient assessed as erythroid colony formation at 2.5 uM after 14 days in absence of erythropoietin; conditions: 336 h, read-out: GI

Chain of Proto-oncogene tyrosine-protein kinase Src (Homo sapiens) (P12931 2-536 limits assumed): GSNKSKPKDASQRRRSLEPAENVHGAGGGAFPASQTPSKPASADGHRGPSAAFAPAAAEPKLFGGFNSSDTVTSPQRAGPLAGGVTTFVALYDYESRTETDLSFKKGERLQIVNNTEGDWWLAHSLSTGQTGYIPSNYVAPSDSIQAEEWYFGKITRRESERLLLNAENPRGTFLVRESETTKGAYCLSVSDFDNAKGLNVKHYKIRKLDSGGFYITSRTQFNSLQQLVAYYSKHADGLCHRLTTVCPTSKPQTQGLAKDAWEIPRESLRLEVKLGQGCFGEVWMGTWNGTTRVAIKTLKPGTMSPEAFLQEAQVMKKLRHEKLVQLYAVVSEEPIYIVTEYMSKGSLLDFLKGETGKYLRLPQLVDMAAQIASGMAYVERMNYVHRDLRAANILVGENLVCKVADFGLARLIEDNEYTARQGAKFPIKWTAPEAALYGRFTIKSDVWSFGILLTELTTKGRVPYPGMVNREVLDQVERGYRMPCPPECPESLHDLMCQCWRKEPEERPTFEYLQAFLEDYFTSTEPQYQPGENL
Chain of Tyrosine-protein kinase JAK2 (Homo sapiens), O60674 [V617F] (O60674 whole entry V617F): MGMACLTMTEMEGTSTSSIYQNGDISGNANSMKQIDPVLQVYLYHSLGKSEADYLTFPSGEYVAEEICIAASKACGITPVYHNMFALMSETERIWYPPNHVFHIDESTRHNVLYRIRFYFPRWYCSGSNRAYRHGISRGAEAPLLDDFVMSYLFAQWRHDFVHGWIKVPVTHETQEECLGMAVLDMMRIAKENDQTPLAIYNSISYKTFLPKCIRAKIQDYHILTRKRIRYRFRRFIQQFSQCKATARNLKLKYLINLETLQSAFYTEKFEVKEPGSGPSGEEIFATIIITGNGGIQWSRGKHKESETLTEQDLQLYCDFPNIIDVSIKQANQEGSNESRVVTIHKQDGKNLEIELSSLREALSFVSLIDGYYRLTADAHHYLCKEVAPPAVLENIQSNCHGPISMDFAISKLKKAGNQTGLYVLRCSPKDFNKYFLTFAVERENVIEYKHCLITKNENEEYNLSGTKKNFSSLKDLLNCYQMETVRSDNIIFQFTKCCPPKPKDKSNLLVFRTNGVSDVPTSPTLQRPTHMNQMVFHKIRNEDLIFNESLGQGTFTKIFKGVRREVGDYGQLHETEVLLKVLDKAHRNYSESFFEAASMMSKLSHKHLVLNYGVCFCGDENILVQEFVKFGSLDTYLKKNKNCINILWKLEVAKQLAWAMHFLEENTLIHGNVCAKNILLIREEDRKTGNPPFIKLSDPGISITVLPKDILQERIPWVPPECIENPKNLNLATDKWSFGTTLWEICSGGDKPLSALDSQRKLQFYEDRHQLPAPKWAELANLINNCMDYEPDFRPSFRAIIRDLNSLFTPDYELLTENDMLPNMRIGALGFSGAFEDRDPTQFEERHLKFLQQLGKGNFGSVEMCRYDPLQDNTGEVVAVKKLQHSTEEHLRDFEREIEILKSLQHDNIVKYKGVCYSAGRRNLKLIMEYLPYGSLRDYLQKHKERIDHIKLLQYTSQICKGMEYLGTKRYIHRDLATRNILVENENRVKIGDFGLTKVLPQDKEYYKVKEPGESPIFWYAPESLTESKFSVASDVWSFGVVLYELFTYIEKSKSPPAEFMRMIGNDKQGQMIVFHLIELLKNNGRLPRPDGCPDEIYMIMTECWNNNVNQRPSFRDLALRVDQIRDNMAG
Chain of Non-receptor tyrosine-protein kinase TYK2 (Homo sapiens) (P29597 whole entry): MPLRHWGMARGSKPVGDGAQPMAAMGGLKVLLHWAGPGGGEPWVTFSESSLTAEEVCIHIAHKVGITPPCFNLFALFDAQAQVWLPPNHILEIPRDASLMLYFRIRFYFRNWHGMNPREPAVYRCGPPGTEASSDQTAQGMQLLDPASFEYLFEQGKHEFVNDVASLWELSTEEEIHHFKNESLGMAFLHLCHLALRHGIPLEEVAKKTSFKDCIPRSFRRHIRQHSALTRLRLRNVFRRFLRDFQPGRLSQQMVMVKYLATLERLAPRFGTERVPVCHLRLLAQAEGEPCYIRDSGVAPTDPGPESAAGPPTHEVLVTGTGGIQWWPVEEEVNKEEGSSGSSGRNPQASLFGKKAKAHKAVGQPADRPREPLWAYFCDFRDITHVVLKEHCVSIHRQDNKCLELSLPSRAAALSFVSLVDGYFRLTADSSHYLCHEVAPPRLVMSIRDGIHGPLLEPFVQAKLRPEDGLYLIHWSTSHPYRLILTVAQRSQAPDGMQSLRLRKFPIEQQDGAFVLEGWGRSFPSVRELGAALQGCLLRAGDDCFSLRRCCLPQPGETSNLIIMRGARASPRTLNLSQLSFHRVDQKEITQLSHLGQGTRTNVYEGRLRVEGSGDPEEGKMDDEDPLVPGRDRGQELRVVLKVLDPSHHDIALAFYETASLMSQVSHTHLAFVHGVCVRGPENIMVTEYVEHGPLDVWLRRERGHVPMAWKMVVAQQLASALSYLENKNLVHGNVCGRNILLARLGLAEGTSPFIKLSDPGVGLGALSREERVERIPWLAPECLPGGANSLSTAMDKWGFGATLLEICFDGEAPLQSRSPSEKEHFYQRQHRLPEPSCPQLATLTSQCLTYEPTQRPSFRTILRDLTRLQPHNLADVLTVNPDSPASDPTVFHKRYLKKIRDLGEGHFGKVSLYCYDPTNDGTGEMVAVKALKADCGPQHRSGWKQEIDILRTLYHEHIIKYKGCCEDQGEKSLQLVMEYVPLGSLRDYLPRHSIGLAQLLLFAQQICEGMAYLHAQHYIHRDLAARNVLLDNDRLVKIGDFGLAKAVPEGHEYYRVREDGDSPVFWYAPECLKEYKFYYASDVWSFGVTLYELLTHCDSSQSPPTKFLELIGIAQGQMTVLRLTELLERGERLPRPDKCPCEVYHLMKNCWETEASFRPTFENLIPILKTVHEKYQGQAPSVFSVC
Chain of Tyrosine-protein kinase JAK2 (O60674 whole entry V617F): as the sequence (O60674 whole entry V617F) above

Compound `O=C(c1cccc([N+](=O)[O-])c1)c1c(O)oc2ccccc2c1=O` has an inhibition of growth at 25 µM (HEL [1]) of 40%.
In the case of `CC(C)(C)n1nc(-c2ccc(Cl)cc2)c2c(N)ncnc21`, the inhibition [2] is reported as “Active”.
In the case of `C/C(CC(=O)c1ccccc1)=N/CCCC/N=C(/C)CC(=O)c1ccccc1`, the inhibition of growth at 25 µM (HEL [1]) is reported as 19%.
For `CC(=O)c1c(O)cc(O)cc1-c1cc(=O)c2c(O)ccc(C(C)=O)c2o1`, the inhibition of growth at 25 µM (HEL [1]) was 42%.
With `Nc1ccc(C(=O)Nc2ccc3cc(S(=O)(=O)O)cc(O)c3c2)cc1` the inhibition of growth at 25 µM (HEL [1]) was 39%.
With `CC1=CN=C(NCCCCNC2=NC=C(C)/C(=C3/C=CC=CC3=O)N2)N/C1=C1/C=CC=CC1=O` the inhibition of growth at 25 µM (HEL [1]) was 16%.
For `O=C(NCCNCCO)c1cccc(Nc2cc(O)c(O)c3ccccc23)c1`, the inhibition of growth at 25 µM (HEL [1]) was 42%.
In the case of `O=C(Nc1ccc(Cc2ccc(NC(=O)Nc3cccc(C4=NCCN4)c3)cc2)cc1)Nc1cccc(C2=NCCN2)c1`, the inhibition of growth at 25 µM (HEL [1]) is reported as 13%.
Compound `O/N=C(\c1ccccc1)c1ccc[n+](CCc2ccccc2)c1` has an inhibition of growth at 25 µM (HEL [1]) of 38%.
In the case of `O=C(/C=C(\O)c1ccc(F)cc1)C(=O)/C=C(\O)c1ccc(F)cc1`, the inhibition of growth at 25 µM (HEL [1]) is reported as 36%.
With `COc1ccc2nc(NC(=O)Nc3ccc(C)c(NC(=O)Nc4nc5ccc(OC)cc5s4)c3)sc2c1` the inhibition of growth at 25 µM (HEL [1]) was 57%.
`CCCCCCCNC1=C(OCC)C(=O)c2ccccc2C1=O` gave an inhibition of growth at 25 µM (HEL [1]) of 24%.
`O=C(/C=C(\C=C\c1ccccc1)c1ccccc1)CC(=O)c1ccccc1` gave an inhibition of growth at 25 µM (HEL [1]) of 11%.
`O=C1C=Cc2ccccc2/C1=C/N/N=C(\C(=O)c1ccccc1)c1ccccc1` showed an inhibition of growth at 25 µM (HEL [1]) of 27%.
`CC(=O)c1cc(Cl)ccc1OCC(O)CNc1ccccc1C(=O)c1ccccc1` (stereo unspecified) showed an inhibition of growth at 25 µM (HEL [1]) of 41%.
In the case of `O=C1C=Cc2ccccc2/C1=C/NNS(=O)(=O)c1cc(Cl)c(Cl)cc1Cl`, the inhibition of growth at 25 µM (HEL [1]) is reported as 51%.
With `CCCCCCCCNC(C(=O)c1ccc(Cl)cc1)c1ccc(Cl)cc1` (stereo unspecified) the inhibition of growth at 25 µM (HEL [1]) was 7%.
`COc1ccc(-c2n[nH]c(=S)c(-c3ccccc3)c2-c2ccccc2)cc1` showed an inhibition of growth at 25 µM (HEL [1]) of 44%.
For `O=[N+]([O-])c1cc(/C=N/NS(=O)(=O)c2cc(Cl)c(Cl)cc2Cl)ccc1Cl`, the inhibition of growth at 25 µM (HEL [1]) was 27%.
In the case of `O=C(CC(=O)c1ccccc1)CC(O)(/C=C/c1ccccc1)c1ccccc1` (stereo unspecified), the inhibition of growth at 25 µM (HEL [1]) is reported as 15%.
In the case of `O=C(CC(=O)CC(=O)c1ccccc1)CC(=O)c1ccccc1`, the inhibition of growth at 25 µM (HEL [1]) is reported as 67%.
In the case of `O=C(Nc1ccccc1)Nc1ccc2ccccc2c1`, the inhibition of growth at 25 µM (HEL [1]) is reported as 38%.
With `CC/C(=C(/CC)c1ccc(O)c(CN(CC)CC)c1)c1ccc(O)c(CN(CC)CC)c1` the inhibition [3] was “inactive”, the inhibition [4] was “inactive” and the inhibition [5] was “inactive”. The inhibition [2] was “inactive”, the “growth inhibition (GI)” value (HEL [6]) was “Active” and the “growth inhibition (GI)” value (Raji [7]) was “inactive”. For the same compound, the “growth inhibition (GI)” value (CMK [8]) was “inactive”, the “growth inhibition (GI)” value (BSC-40 [9]) was “inactive” and the “growth inhibition (GI)” value (HEL [10]) was “Active”. The “growth inhibition (GI)” value (Raji [11]) was “Active”, the “growth inhibition (GI)” value (CMK [12]) was “Active” and the “growth inhibition (GI)” value (BSC-40 [13]) was “Active”. For the same compound, the inhibition of growth at 2.5 µM [14] was greater than 50%, the inhibition of growth at 25 µM (HEL [1]) was greater than 99% and the Activity [15] was “Dose-dependent effect”. The IC50 [16] was 60 nM, the Activity (HEL [17]) was “Dose-dependent effect” and the Activity (HEL [18]) was “tde”. For the same compound, the inhibition [19] was greater than 99% and the inhibition of growth at 2.5 µM [20] was greater than 50%.
With `O=C(Nc1ccc(Oc2ccc(NC(=O)Nc3ccc(-c4ccccc4)cc3)cc2)cc1)Nc1ccc(-c2ccccc2)cc1` the inhibition of growth at 25 µM (HEL [1]) was 13%.
In the case of `O=P(O)(c1ccc(Cl)cc1)c1ccc(Cl)cc1`, the inhibition of growth at 25 µM (HEL [1]) is reported as 13%.
`Cc1c(O)c2ccccc2c2c1sc(NCCCN(CCO)CCO)[n+]2C` gave an inhibition of growth at 25 µM (HEL [1]) of 41%.
For `CC(CCc1ccccn1)(CCc1ccccn1)C(=O)c1ccccc1`, the inhibition [2] was “inactive”.
In the case of `Cc1cc(Cl)ccc1Nc1sc(C(=O)c2cc3cc(Cl)ccc3o2)c(N)c1C#N`, the inhibition of growth at 25 µM (HEL [1]) is reported as 55%.
`OC1C=C(c2ccccc2)C(c2ccccc2)C(c2ccccc2)C1` (stereo unspecified) showed an inhibition of growth at 25 µM (HEL [1]) of 27%.
For `CCc1[nH]nc(-c2ccc(OC)cc2)c1-c1ccccc1O`, the inhibition of growth at 25 µM (HEL [1]) was 40%.
Work on `NC(CSSCC(N)C(=O)c1ccccc1)C(=O)c1ccccc1` (stereo unspecified) yielded an inhibition of growth at 25 µM (HEL [1]) of 30%.
With `C/C(CC(=O)c1ccccc1)=N/CCCCC/N=C(\C)CC(=O)c1ccccc1` the inhibition of growth at 25 µM (HEL [1]) was 31%.
Work on `O=C(Nc1cc(Cl)ccc1Cl)Nc1ccc(Cl)cc1C(=O)c1ccccc1` yielded an inhibition of growth at 25 µM (HEL [1]) of 24%.
Compound `CCc1c(C#N)c(N)c2c(N)c(C(=O)c3ccccc3)sc2c1C` has an inhibition of growth at 25 µM (HEL [1]) of 30%.
Compound `O=C(CN1C=C(/C=N/O)C=CC1)C1CCC(C2CCC(C(=O)CN3CCCC(/C=N/O)C3)CC2)CC1` (stereo unspecified) has an inhibition of growth at 25 µM (HEL [1]) of 8%.
Work on `NC(=O)c1cc(NC(=O)c2ccc(C(=O)Nc3cc(C(N)=O)cc(C4=NCCN4)c3)cc2)cc(C2=NCCN2)c1` yielded an inhibition of growth at 25 µM (HEL [1]) of 10%.
Compound `O=C1C=C(NCCCC2CCCN3CCCCC23)C(=O)c2ccccc21` (stereo unspecified) has an inhibition of growth at 25 µM (HEL [1]) of 27%.
